The values below come from ChEMBL document CHEMBL2417493, “Novel cycloalkylthiophene-imine derivatives bearing benzothiazole scaffold: synthesis, characterization and antiviral activity evaluation” (Bioorg Med Chem Lett, 2013).

Converted amounts (≈) assume the structure as drawn. The source made the active and inactive calls. No cut-off for these calls is given here. Where only a bound is given, the exact number is not on record here.

In data set [1] the test system is Influenza A virus. Description: Antiviral activity against influenza A virus H1N1 infected in dog MDCK cells assessed as inhibition of virus-induced cytopathogenicity at 32 ug/ml after 48 hrs by crystal violet staining method. Format: functional, organism-based. Summed up:
(§1)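 Single-concentration screen with these pairings: RD/EV71, HepG2/CVB5, HeLa/ADV7, MDCK/H1N1. Cells were infected and kept 48 h in the presence of compound at one fixed concentration; some EV71 tests used the lower level. Inhibition of virus proliferation was read by crystal violet staining.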

Data set [2] concerns unidentified adenovirus. Description: Antiviral activity against Adenovirus type 7 infected in human HeLa cells assessed as inhibition of virus-induced cytopathogenicity at 32 ug/ml after 48 hrs by crystal violet staining method. Format: functional. Summed up: as §1
A general note: Cytopathic effects are the visible damage that an infection or toxin causes in cultured cells.

Data set [3] relates to Coxsackievirus B5. Kind of data set: Antiviral activity against Coxsackievirus B5 infected in human HepG2 cells assessed as inhibition of virus-induced cytopathogenicity at 32 ug/ml after 48 hrs by crystal violet staining method. Format: functional. The procedure, abridged:
as §1

For data set [4], the system named is Enterovirus. Description: Antiviral activity against Enterovirus 71 infected in human rhabdomyosarcoma cells assessed as inhibition of virus-induced cytopathogenicity at 32 ug/ml after 48 hrs by crystal violet staining method. Type of data set: functional. Summed up:
as §1

Data set [5] concerns Influenza A virus. Kind of data set: Antiviral activity against influenza A virus H1N1 infected in dog MDCK cells assessed as inhibition of virus-induced cytopathogenicity after 48 hrs by crystal violet staining method. Format: functional, organism-based. The procedure, abridged: (§2)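 Virus–cell pairings were EV71 in RD, CVB5 in HepG2, ADV7 in HeLa and influenza A H1N1 in MDCK. Compounds were added […], and total infectivity was read by crystal violet staining. EC50 is the concentration reducing viral replication by 50%. Values are mean SD of three independent experiments.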

Data set [6] has as its system unidentified adenovirus. Description: Antiviral activity against Adenovirus type 7 infected in human HeLa cells assessed as inhibition of virus-induced cytopathogenicity after 48 hrs by crystal violet staining method. Type of data set: functional, organism-based. The procedure, abridged:
as §2

Data set [7] in a line: Cytotoxicity against human HeLa cells after 72 hrs by MTT assay. Format: cell-based. Summed up: (§3)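 MTT assay on RD (rhabdomyosarcoma), HepG2 and HeLa cell lines. CC50 is the concentration that cut cell viability by 50% relative to 0.1% DMSO-treated mock-control cells. Values are mean and SD of three independent experiments.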
Data set [8] relates to Coxsackievirus B5. Description: Antiviral activity against Coxsackievirus B5 infected in human HepG2 cells assessed as inhibition of virus-induced cytopathogenicity after 48 hrs by crystal violet staining method. Type of data set: functional, organism-based. The procedure, abridged:
as §2

Data set [9] can be described thus: Cytotoxicity against human HepG2 cells after 72 hrs by MTT assay. Type of data set: cell-based. Summed up: as §3
In general terms: Tetrazolium assays rely on reduction of a dye to a coloured formazan, in cell work by metabolically active cells.

The test system of data set [10] is Enterovirus. Kind of data set: Antiviral activity against Enterovirus 71 infected in human rhabdomyosarcoma cells assessed as inhibition of virus-induced cytopathogenicity after 48 hrs by crystal violet staining method. Type of data set: functional, organism-based. The procedure, abridged: as §2
Data set [11] can be described thus: Cytotoxicity against human rhabdomyosarcoma cells after 72 hrs by MTT assay. Type of data set: cell-based, Rhabdomyosarcoma cell. The procedure, abridged: as §3

With `Clc1ccc2sc(-c3c(/N=C/C=C/c4ccccc4)sc4c3CCC4)nc2c1`, the inhibition result with Influenza A virus [1], with unidentified adenovirus [2], in the data set on Coxsackievirus B5 [3] and in the data set on Enterovirus [4] was “Active” in each case. The “inhibition (INH)” value with Influenza A virus [5], in the data set on unidentified adenovirus [6], in the data set with Coxsackievirus B5 [8] and in the data set on Enterovirus [10] was less than 50% throughout. In addition, the CC50 at 72 h in data set [7] was 200 mg/L (≈ 476 µM); in [9], 14.9 mg/L (≈ 35.4 µM); in [11], 122 mg/L (≈ 291 µM).
On to `Clc1ccc(/C=N/c2sc3c(c2-c2nc4ccccc4s2)CCCC3)c(Cl)c1`, for which the inhibition result in the data set with Influenza A virus [1], in the data set on unidentified adenovirus [2], in the data set on Coxsackievirus B5 [3] and with Enterovirus [4] was “Active” in each case. In addition, the “inhibition (INH)” value in the data set on Influenza A virus [5], in the data set with unidentified adenovirus [6], in the data set on Coxsackievirus B5 [8] and with Enterovirus [10] was less than 50% each time. Also, the 50% cytotoxic concentration (CC50) at 72 h worked out at 542 mg/L (≈ 1220 µM) in [7], 384 mg/L (≈ 865 µM) in data set [9] and 56.6 mg/L (≈ 128 µM) in data set [11].
Turning to `Fc1ccccc1/C=N/c1sc2c(c1-c1nc3ccccc3s1)CCC2`, the inhibition entry in the data set with Influenza A virus [1], in the data set on unidentified adenovirus [2], in the data set with Coxsackievirus B5 [3] and with Enterovirus [4] was “Active” throughout. For the same compound, the “inhibition (INH)” value in the data set with Influenza A virus [5], in the data set on unidentified adenovirus [6], in the data set with Coxsackievirus B5 [8] and in the data set with Enterovirus [10] was less than 50% each time. For the same compound, the CC50 at 72 h was 355 mg/L (≈ 938 µM) in [7], 394 mg/L (≈ 1040 µM) in data set [9] and 270 mg/L (≈ 713 µM) in data set [11].
For `Clc1ccc2sc(-c3c(/N=C/C=C/c4ccccc4)sc4c3CCCC4)nc2c1`, the inhibition result in the data set on Influenza A virus [1], in the data set on unidentified adenovirus [2], with Coxsackievirus B5 [3] and in the data set on Enterovirus [4] was “Active” each time. In addition, the “inhibition (INH)” value with Influenza A virus [5], with unidentified adenovirus [6], in the data set with Coxsackievirus B5 [8] and in the data set on Enterovirus [10] was less than 50% each time. The figures for the CC50 at 72 h in [7], in [9] and in [11] were 150 mg/L (≈ 346 µM), 114 mg/L (≈ 262 µM) and 212 mg/L (≈ 486 µM), respectively.
Consider `Clc1ccc(/C=N/c2sc3c(c2-c2nc4ccccc4s2)CCC3)cc1`, for which the inhibition entry in the data set with Influenza A virus [1], in the data set with unidentified adenovirus [2], with Coxsackievirus B5 [3] and in the data set with Enterovirus [4] was “Active” in each case. Moreover, the “inhibition (INH)” value with Influenza A virus [5], in the data set with unidentified adenovirus [6], in the data set on Coxsackievirus B5 [8] and in the data set with Enterovirus [10] was less than 50% throughout. Further, the 50% cytotoxic concentration (CC50) at 72 h is 380 mg/L (≈ 963 µM) in data set [7], 430 mg/L (≈ 1090 µM) in data set [9] and 342 mg/L (≈ 867 µM) in data set [11].
As for `FC(F)(F)c1ccc(/C=N/c2sc3c(c2-c2nc4ccccc4s2)CCCC3)cc1`, the inhibition entry in the data set on Influenza A virus [1], in the data set on unidentified adenovirus [2], with Coxsackievirus B5 [3] and in the data set on Enterovirus [4] was “Active” in each case. In addition, the “inhibition (INH)” value in the data set with Influenza A virus [5], in the data set on unidentified adenovirus [6], with Coxsackievirus B5 [8] and in the data set with Enterovirus [10] was less than 50% throughout. The CC50 at 72 h in [7] amounted to 368 mg/L (≈ 833 µM); in data set [9] it was 361 mg/L (≈ 816 µM); in data set [11] it was 250 mg/L (≈ 566 µM).
Turning to `Clc1ccccc1/C=N/c1sc2c(c1-c1nc3ccccc3s1)CCC2`, the inhibition entry in the data set with Influenza A virus [1], in the data set on unidentified adenovirus [2], in the data set on Coxsackievirus B5 [3] and in the data set with Enterovirus [4] was “Active” in each case. The “inhibition (INH)” value with Influenza A virus [5], in the data set with unidentified adenovirus [6], in the data set with Coxsackievirus B5 [8] and in the data set with Enterovirus [10] was less than 50% each time. Moreover, the CC50 at 72 h in data set [7] is 138 mg/L (≈ 350 µM); in data set [9] it was 180 mg/L (≈ 456 µM); in [11], 123 mg/L (≈ 312 µM).

A word on the CC50: it is the concentration that lowers cell viability or growth by half. Higher therefore signals better tolerance by the cells.
